Reference: ChEMBL document CHEMBL4007402 (J Med Chem, 2017)

Assays:
[1] = Growth inhibition of mouse BAF3 cells after 72 hrs by CellTiter-Glo or CCK-8 assay; format: cell-based
Summary of the method: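 Isogenic murine BaF3 cells transformed with TEL-fused kinases, whose proliferation depends on the fused kinase, were used. Parental BaF3 cells served as the general selectivity counter-screen. The anti-proliferative read-out was reported as GI50.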

[2] = target: T1, Cytoplasmic tyrosine-protein kinase BMX (Homo sapiens) (UniProt P51813)
T1 sequence (whole entry): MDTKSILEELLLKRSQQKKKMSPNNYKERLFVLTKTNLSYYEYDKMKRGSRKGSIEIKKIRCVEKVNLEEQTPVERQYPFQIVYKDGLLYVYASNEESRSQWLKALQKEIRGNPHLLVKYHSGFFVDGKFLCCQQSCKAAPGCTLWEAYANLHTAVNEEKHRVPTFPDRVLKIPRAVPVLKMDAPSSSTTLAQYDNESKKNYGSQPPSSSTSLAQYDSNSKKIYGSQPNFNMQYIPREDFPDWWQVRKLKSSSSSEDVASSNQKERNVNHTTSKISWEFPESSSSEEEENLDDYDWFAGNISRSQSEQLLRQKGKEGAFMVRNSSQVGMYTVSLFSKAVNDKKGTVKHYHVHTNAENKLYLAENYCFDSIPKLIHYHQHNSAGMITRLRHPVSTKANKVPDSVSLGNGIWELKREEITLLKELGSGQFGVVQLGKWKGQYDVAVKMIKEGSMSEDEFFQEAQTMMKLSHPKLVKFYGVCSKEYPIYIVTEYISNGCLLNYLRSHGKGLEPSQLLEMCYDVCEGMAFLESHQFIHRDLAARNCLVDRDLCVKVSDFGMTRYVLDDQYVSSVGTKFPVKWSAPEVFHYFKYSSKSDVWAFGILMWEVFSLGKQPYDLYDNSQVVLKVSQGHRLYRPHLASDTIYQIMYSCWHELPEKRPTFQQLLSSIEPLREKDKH

| GI50 [2] [µM] | Structure (SMILES) | GI50 at 72 h [1] [µM] |
| --- | --- | --- |
| 1.24 | C=CC(=O)Nc1cc(Nc2ncc3c(n2)N(C)C(=O)N(c2cc(NC(=O)c4ccc(C)c(C(F)(F)F)c4)ccc2C)C3)ccc1C | > 10 |
| 2.49 | C=CC(=O)Nc1cc(Nc2ncc3c(n2)N(C)C(=O)N(c2cc(NC(=O)[C@H]4CC[C@H](CCCC)CC4)ccc2C)C3)ccc1C | 5.08 |
| 0.78 | C=CC(=O)Nc1cc(Nc2ncc3c(n2)N(C)C(=O)N(c2cc(NC(=O)c4cc(C(F)(F)F)cc(C(F)(F)F)c4)ccc2C)C3)ccc1C | > 10 |
| 1.07 | C=CC(=O)Nc1cc(Nc2ncc3c(n2)N(C)C(=O)N(c2cc(NC(=O)c4ccc(OC)cc4)ccc2C)C3)ccc1C | > 10 |
| 1.03 | C=CC(=O)Nc1cc(Nc2ncc3c(n2)N(C)C(=O)N(c2cc(NC(=O)c4ccc(N(C)C)cc4)ccc2C)C3)ccc1C | > 10 |
| 2.28 | C=CC(=O)Nc1cc(Nc2ncc3c(n2)N(C)C(=O)N(c2cc(NC(=O)[C@H]4CC[C@H](C)CC4)ccc2C)C3)ccc1C | 8.81 |
| 8.35 | C=CC(=O)Nc1cc(Nc2ncc3c(n2)N(C)C(=O)N(c2cc(NC(=O)[C@@H](N)CCC(=O)OC(C)(C)C)ccc2C)C3)ccc1C | > 10 |
|  | C=CC(=O)Nc1cc(Nc2ncc3c(n2)N(C)C(=O)N(c2cc(NC(=O)c4cccc(C(F)(F)F)c4)ccc2C)C3)ccc1C | 0.74 |
| 0.044 | C=CC(=O)Nc1cc(Nc2ncc(C(=O)Nc3cc(NC(=O)c4cc(C)ccc4F)ccc3C)c(NC)n2)ccc1C | > 10 |
| 1 | C=CC(=O)Nc1cc(Nc2ncc(C(=O)Nc3cc(NC(=O)c4ccc(OC)c(OC)c4)ccc3C)c(NC)n2)ccc1C | > 10 |
|  | C=CC(=O)Nc1cc(Nc2ncc3c(n2)N(C)C(=O)N(c2cc(NC(=O)[C@@H](N)Cc4ccccc4)ccc2C)C3)ccc1C | > 10 |
| 0.008 | C=CC(=O)Nc1cc(Nc2ncc(C(=O)Nc3cc(C(=O)Nc4cccc(C(F)(F)F)c4)ccc3C)c(NC)n2)ccc1C | 4.9 |
| 5.9 | C=CC(=O)Nc1cc(Nc2ncc3c(n2)N(C)C(=O)N(c2cc(NC(=O)[C@H]4CC[C@H](C(F)(F)F)CC4)ccc2C)C3)ccc1C | > 10 |
| 2.74 | C=CC(=O)Nc1cc(Nc2ncc3c(n2)N(C)C(=O)N(c2cc(NC(=O)c4ccc(OC)cc4OC)ccc2C)C3)ccc1C | > 10 |
| 2.78 | C=CC(=O)Nc1cc(Nc2ncc3c(n2)N(C)C(=O)N(c2cc(NC(=O)c4c(C)cccc4F)ccc2C)C3)ccc1C | > 10 |
| 0.098 | C=CC(=O)Nc1cc(Nc2ncc(C(=O)Nc3cc(C(=O)Nc4cc(OC)c(OC)c(OC)c4)ccc3C)c(NC)n2)ccc1C | > 10 |
| > 10 | C=CC(=O)Nc1cc(Nc2ncc3c(n2)N(C)C(=O)N(c2cc(NC(=O)[C@@H](N)Cc4cc5ccccc5[nH]4)ccc2C)C3)ccc1C | > 10 |
| > 10 | C=CC(=O)Nc1cc(Nc2ncc3c(n2)N(C)C(=O)N(c2cc(NC(=O)c4ccc5c(c4)OCCO5)ccc2C)C3)ccc1C | > 10 |

| GI50 [2] [µM] | Structure (SMILES) | GI50 at 72 h [1] [µM] |
| --- | --- | --- |
| 0.155 | C=CC(=O)Nc1cc(Nc2ncc(C(=O)Nc3cc(NC(=O)c4ccc5c(c4)OCCO5)ccc3C)c(NC)n2)ccc1C | > 10 |
|  | C=CC(=O)Nc1cc(Nc2ncc3c(n2)N(C)C(=O)N(c2cc(NC(=O)c4ccc5c(c4)CCCC5)ccc2C)C3)ccc1C | > 10 |
| 5.93 | C=CC(=O)Nc1cc(Nc2ncc3c(n2)N(C)C(=O)N(c2cc(NC(=O)c4cc(OC)c(OC)c(OC)c4)ccc2C)C3)ccc1C | > 10 |
| 3 | C=CC(=O)Nc1cc(Nc2ncc3c(n2)N(C)C(=O)N(c2cc(NC(=O)c4cc(OC)ccc4OC)ccc2C)C3)ccc1C | > 10 |
| 1.1 | C=CC(=O)Nc1cc(Nc2ncc(C(=O)Nc3cc(NC(=O)c4ccc(OC)cc4)ccc3C)c(NC)n2)ccc1C | > 10 |
| 0.67 | C=CC(=O)Nc1cc(Nc2ncc(C(=O)Nc3cc(NC(=O)c4ccccc4OC)ccc3C)c(NC)n2)ccc1C | > 10 |
| 0.69 | C=CC(=O)Nc1cc(Nc2ncc3c(n2)N(C)C(=O)N(c2cc(NC(=O)c4cc(OC)cc(OC)c4)ccc2C)C3)ccc1C | > 10 |
|  | Cc1ccc(Nc2ncc3c(n2)N(C)C(=O)N(c2cc(NC(=O)c4cccc(C(F)(F)F)c4)ccc2C)C3)cn1 | 0.12 |
| 0.23 | C=CC(=O)Nc1cc(Nc2ncc3c(n2)N(C)C(=O)N(c2cc(NC(=O)c4ccc5c(c4)OCO5)ccc2C)C3)ccc1C | > 10 |
| 0.119 | C=CC(=O)Nc1cc(Nc2ncc(C(=O)Nc3cc(NC(=O)c4cc(OC)cc(OC)c4)ccc3C)c(NC)n2)ccc1C | > 10 |
| 0.64 | C=CC(=O)Nc1cc(Nc2ncc3c(n2)N(C)C(=O)N(c2cc(NC(=O)[C@H]4CC[C@H](CCC)CC4)ccc2C)C3)ccc1C | 7.4 |
| 0.031 | C=CC(=O)Nc1cc(Nc2ncc3c(n2)N(C)C(=O)N(c2cc(NC(=O)c4cc(C)ccc4F)ccc2C)C3)ccc1C | > 10 |
| 1.08 | C=CC(=O)Nc1cc(Nc2ncc(C(=O)Nc3cc(NC(=O)c4ccc5c(c4)OCO5)ccc3C)c(NC)n2)ccc1C | > 10 |
| 0.24 | C=CC(=O)Nc1cc(Nc2ncc3c(n2)N(C)C(=O)N(c2cc(NC(=O)c4ccc(OC)c(OC)c4)ccc2C)C3)ccc1C | 8.13 |
| 0.13 | C=CC(=O)Nc1cc(Nc2ncc3c(n2)N(C)C(=O)N(c2cc(NC(=O)[C@@H](N)CC(C)C)ccc2C)C3)ccc1C | > 10 |
| 5.28 | C=CC(=O)Nc1cc(Nc2ncc3c(n2)N(C)C(=O)N(c2cc(NC(=O)[C@H]4CC[C@H](C(C)C)CC4)ccc2C)C3)ccc1C | > 10 |
| 3.01 | C=CC(=O)Nc1cc(Nc2ncc3c(n2)N(C)C(=O)N(c2cc(NC(=O)c4ccccc4OC)ccc2C)C3)ccc1C | > 10 |
| 6 | C=CC(=O)Nc1cc(Nc2ncc(C(=O)Nc3cc(NC(=O)c4cccc(OC)c4)ccc3C)c(NC)n2)ccc1C | > 10 |
